Experimental data from different studies.
Target: Tyrosine-protein kinase ITK/TSK (ITK, Homo sapiens, UniProt Q08881)
One construct used (Q08881 1-620): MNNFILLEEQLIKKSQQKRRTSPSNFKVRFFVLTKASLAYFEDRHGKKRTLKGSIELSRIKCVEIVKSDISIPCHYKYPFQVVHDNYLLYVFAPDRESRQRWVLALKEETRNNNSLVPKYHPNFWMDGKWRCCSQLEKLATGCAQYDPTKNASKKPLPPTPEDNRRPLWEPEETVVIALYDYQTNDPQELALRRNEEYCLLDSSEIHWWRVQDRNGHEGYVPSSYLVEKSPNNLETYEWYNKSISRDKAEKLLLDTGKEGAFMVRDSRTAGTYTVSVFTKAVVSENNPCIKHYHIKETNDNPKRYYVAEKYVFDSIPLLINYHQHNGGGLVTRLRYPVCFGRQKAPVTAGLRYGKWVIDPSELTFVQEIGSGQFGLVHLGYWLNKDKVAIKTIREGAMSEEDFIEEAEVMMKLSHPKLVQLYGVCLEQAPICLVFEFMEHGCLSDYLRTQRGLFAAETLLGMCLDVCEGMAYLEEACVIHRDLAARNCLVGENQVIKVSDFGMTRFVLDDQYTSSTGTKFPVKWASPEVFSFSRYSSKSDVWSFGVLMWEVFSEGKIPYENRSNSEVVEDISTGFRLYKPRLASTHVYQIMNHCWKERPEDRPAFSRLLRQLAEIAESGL

O=C(O)[C@H]1[C@H](Cn2nnc3ccccc3c2=O)CC[C@@H]1C(=O)c1ccc(OCCC2CCOCC2)cc1 — remaining binding (cell-free assay, competition with immobilised ligand; 1 µM): 100%
N[C@@H]1CCN(c2nccc(-c3cnn4ncccc34)n2)C1 — remaining binding (binding; 1 µM): 93%
O=C(Nc1c[nH]nc1C(=O)NC1CCNCC1)c1cc(F)cc(F)c1 — remaining binding (binding, competition with immobilised ligand; 1 µM): 100%
CN1CCN(c2cnc3c(C4CCN(C(=O)c5ccc(OC(F)(F)F)cc5N)CC4)ncnc3c2)CC1 — remaining binding (cell-free assay, competition with immobilised ligand; 1 µM): 100%
O=C(c1ccc(Nc2nccc(-c3cc4ccccc4s3)n2)cc1)N1CCC(N2CCCC2)CC1 — remaining binding (binding, competition with immobilised ligand; 1 µM): 96%
FC(F)(F)Oc1cccc(-c2cnc3ccc(-c4ccncc4)nn23)c1 — remaining binding (cell-free assay, competition with immobilised ligand; 5 µM): 84%
CCC(=O)N[C@@H]1CC[C@H](C(=O)N(C)c2ccc(-c3nc4ccccc4o3)cc2)C1 — remaining binding (cell-free assay, competition with immobilised ligand; 1 µM): 100%
CC1CCCN1c1nccc(-c2cnn3ncccc23)n1 (centres unmarked) — remaining binding (binding; 1 µM): 100%
COc1cnc(Nc2cccc(S(N)(=O)=O)c2)nc1N1CCN(c2ccccc2)CC1 — remaining binding (binding, competition with immobilised ligand; 1 µM): 95%
O=C(c1ccc(Nc2ncc(Cl)c(-c3ccc(Cl)s3)n2)cc1)N1CCC(N2CCCC2)CC1 — remaining binding (binding, competition with immobilised ligand; 1 µM): 29%
COc1cc(-c2cn(C3CCc4c(F)cccc4N(CC(F)(F)F)C3=O)nn2)ccc1-n1cnc(C)c1 (centres unmarked) — remaining binding (cell-free assay, competition with immobilised ligand; 1 µM): 100%
COc1cnc(Nc2cccc(S(N)(=O)=O)c2)nc1N1CCN(c2ccccc2)C(=O)C1 — remaining binding (binding, competition with immobilised ligand; 1 µM): 100%
Cc1cnn2ncc(-c3ccnc(N(C)C)n3)c2c1 — remaining binding (binding; 1 µM): 100%
Cn1nc(C(=O)NCc2ccc(C(=O)O)cc2)cc1-c1ccc2[nH]ccc2c1 — remaining binding (cell-free assay, competition with immobilised ligand; 0.1 µM): 85%
C[C@@H]1CCN(c2nccc(-c3cnn4ncccc34)n2)C1 — remaining binding (binding; 1 µM): 91%
Nc1ncc2c(n1)-c1c([nH]c3ccc(C#CC4CC4)cc13)CCCC2 — remaining binding (binding, competition with immobilised ligand; 1 µM): 92%
CN(C)c1nccc(-c2cnc3ncccn23)n1 — remaining binding (binding; 1 µM): 88%
O=C(Nc1cccnn1)N1CC(C/C=C/c2cncc(Oc3ccc(C(F)(F)F)cn3)n2)C1 — remaining binding (cell-free assay, competition with immobilised ligand; 1 µM): 100%
F[C@@H]1CCN(c2nccc(-c3cnn4ncccc34)n2)C1 — remaining binding (binding; 1 µM): 100%
Cc1cnc(Nc2ccc(C(=O)N3CCC(N4CCCC4)CC3)cc2)nc1-c1cc2ccccc2s1 — remaining binding (binding, competition with immobilised ligand; 1 µM): 59%
